Data set [1] in a line: In vivo brain biodistribution, LC-MS/MS. On the set-up: species or system C57BL/6 mice. Conditions: i.v., 30 min after dosing.
For data set [2], the system named is U87-GFP/luc tumors. Nature of the data set: Subcutaneous U87-GFP/luc xenograft model of GBM. Type of data set: in vivo, NSG mice. Put shortly: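 2 × 10⁶ U87-GFP/luc cells were injected into the flanks of NSG mice. Once tumours were established, mice were randomised to test compound, comparators or vehicle (PBS, 5% DMSO, 5% solutol), n = 7–9 per group, and treated for 21 d. Tumour volume and final tumour weight are reported as mean ± SEM.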

The subject of data set [3] is TB43, TB48, GBM59, GBM96 primary GBM cultures. The data set is described as follows: Proliferation of primary GBM cultures with EMA401, A3E, TMZ, CCK8. It is filed as cell-based, human. Conditions: for sensitivity of GBM96: GBM96 (lacks AGTR1), A3E 10 μM.
The subject of data set [4] is U87-GFP/luc tumors. The data set is described as follows: Orthotopic. It is filed as in vivo, BALB/c nude mice. Summed up:
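2 × 10⁵ U87-GFP/luc cells were implanted into the right cerebral cortex. After 7 d, mice were randomised to test compound or vehicle (PBS, 5% DMSO, 5% solutol), n = 6 each, dosed daily i.p. for 14 d. IVIS bioluminescence was imaged twice weekly and body weight tracked. Tumour sections were scored for H&E tumour area, fluorescent integrin β3 intensity and TUNEL intensity.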

Another data set deals with rat AT1R. Conditions: read-out: IC50 at rat AT1R; cited from earlier work.
Data set [5] relates to TB48, TB77, GBM96 spheroids. Nature of the data set: 3D spheroid growth, CCK8. It is filed as cell-based, human. Conditions: 10, 30, 50 μM, CCK8 9 d posttreatment. Summed up: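 TB48, TB77 and GBM96 primary cells grown as 3D spheroids were exposed to test compound at 10, 30 and 50 μM. Growth was read by CCK8 9 d posttreatment. Values are mean A450 normalised to untreated control ± SEM. Groups were compared by ANOVA with Tukey's test.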

Data set [6] has as its system TB77 cells. Nature of the data set: TB77 proliferation, CCK8. Type of data set: cell-based, human. Conditions: 1, 10, 30 μM, 1% serum, CCK8 9 d posttreatment; P = 0.0011.
For data set [7], the system named is TB77 cells. The data set is described as follows: RNA sequencing, whole-transcriptome analysis. It is filed as cell-based, human. The settings on record: 30 µM, 24 h; for number of differentially expressed genes vs untreated control: P < 0.01; for number of unique differentially expressed genes: not shared with the other antagonist.
Data set [8] deals with TB77 cells. The data set is described as follows: Cell cycle, propidium iodide flow cytometry. Type of data set: cell-based, human. Conditions: 10, 30, 50 μM. On the technique in general: In flow cytometry, cells or beads pass a laser one at a time.
The next data set concerns GBM96 spheroids. Nature of the data set: Spheroid invasion in 50% Matrigel. Type of data set: cell-based, human. Conditions: GBM96, dose-dependent, area covered by invading cells. Put shortly:
(§1)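 Primary-cell spheroids were embedded in 50% Matrigel and exposed to test compound. Invasion was followed over time as the area covered by invading cells, by image thresholding. Values are mean area in pixels ± SEM. Groups were compared by ANOVA with Tukey's test.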

The conditions of data set [9]: cited from earlier work.
The subject of data set [10] is TB77 cells. The data set is described as follows: Muse Annexin V & Dead Cell Assay. Type of data set: cell-based, human. The settings on record: 10, 30, 50 μM; 24, 48, 72 h; time and dose dependent.
In the next data set the test system is TB48 spheroids. Nature of the data set: Spheroid invasion in 50% Matrigel. It is filed as cell-based, human. Conditions: TB48, 30 μM. Put shortly:
as §1

In the next data set the test system is GBM31. The data set is described as follows: Proliferation of GBM31. Type of data set: cell-based, human. The settings on record: 1, 10, 30 μM, 1% serum, CCK8 9 d. Summed up: (§2)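 Primary GBM explants in 1% serum were exposed to test compound at 1, 10 and 30 μM. Viability was read by CCK8 9 d posttreatment. Values are mean A450 normalised to untreated control ± SEM.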

The test system of data set [11] is caspase-3/7 in TB77 cells. The data set is described as follows: Caspase-Glo 3/7 Assay. It is filed as cell-based, human. The settings on record: 30 μM.
In data set [12] the test system is TB26, TB43, TB48, GBM59, GBM96 primary GBM cultures. Nature of the data set: Proliferation of AGTR2-expressing primary GBM cultures, CCK8. Type of data set: cell-based, human. The settings on record: GBM59, 1% serum, CCK8 9 d. Put shortly:
as §2

The test system of a further data set is hCMEC/D3. Nature of the data set: Endothelial cell tube formation with GBM-conditioned media. Type of data set: cell-based, human. The settings on record: 6-h incubation with media of TB77 treated with 30 μM EMA401. Summed up: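 Conditioned media came from untreated TB77 cells or TB77 treated with 10 μM AT1R antagonist and 30 μM test compound. hCMEC/D3 endothelial cells were incubated in these media for 6 h. Read-outs were total segment length (pixels) and number of meshes, as mean ± SEM. Groups were compared by ANOVA with Tukey's multiple comparisons.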

Another data set concerns the target AT2R. Conditions: cited from earlier work; for Kd: read-out: KD (Dissociation constant) for AT2R.
The test system of data set [13] is 8MG, TB26, TB77 GBM cells. The data set is described as follows: Growth of AT2R-expressing GBM cells with AngII and antagonists, low serum. Type of data set: cell-based, human. The settings on record: 1% FBS, 6 d; for effect of antagonist on AngII-enhanced growth: antagonist 10 μM + 10 nM AngII. Put shortly:
(§3)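 Cells in 1% FBS received 10 nM AngII, AT1R or AT2R antagonists at 10 μM, each antagonist plus AngII, or both antagonists together. Established lines were read by SRB staining and primary cultures by CCK8, 6 d posttreatment. Values are mean absorbance normalised to untreated control ± SEM. Groups were compared by ANOVA with Tukey's test.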

Another data set has as its system GBM59. The data set is described as follows: TMZ sensitivity of primary GBM cells, SRB. It is filed as cell-based, human. The settings on record: TMZ 2-512 μM, 10% FBS, SRB after 9 days.
The next data set deals with TB82. The data set is described as follows: Growth of GBM cells expressing AT1R but not AT2R with AngII, low serum. It is filed as cell-based, human. Conditions: 10 nM AngII, 1% FBS, 6 d. Summed up: as §3

Regarding `COc1ccc2c(c1OCc1ccccc1)C[C@@H](C(=O)OCC(=O)NCCCC[C@H](NC(=O)CNC(=O)[C@H](CCCNC(=N)N)NC(=O)[C@H](CO)NC(=O)CNC(=O)CNC(=O)[C@H](Cc1ccc(O)cc1)NC(=O)[C@H](Cc1ccccc1)NC(=O)[C@H](Cc1ccccc1)NC(=O)[C@@H](NC(=O)COC(=O)[C@@H]1Cc3c(ccc(OC)c3OCc3ccccc3)CN1C(=O)C(c1ccccc1)c1ccccc1)[C@@H](C)O)C(=O)N[C@@H](CCCNC(=N)N)C(=O)N[C@@H](CC(N)=O)C(=O)N[C@@H](CC(N)=O)C(=O)N[C@@H](Cc1ccccc1)C(=O)N[C@@H](CCCCNC(=O)COC(=O)[C@@H]1Cc3c(ccc(OC)c3OCc3ccccc3)CN1C(=O)C(c1ccccc1)c1ccccc1)C(=O)N[C@H](C(=O)N[C@@H](CCC(=O)O)C(=O)N[C@@H](CCC(=O)O)C(=O)N[C@@H](Cc1ccc(O)cc1)C(=O)O)[C@@H](C)O)N(C(=O)C(c1ccccc1)c1ccccc1)C2` [A3E], the “EMA401 metabolite (peak at 3.7 min, m/z 314) in brain samples” value in data set [1] is given as “not detected”. Moreover, the “tumor size, volume and weight vs vehicle- or EMA401-treated groups” value with U87-GFP/luc tumors [2] (A3E 25.88 mg/kg i.p. daily, 21 d, NSG mice) was “significantly smaller size”. For the same compound, the “efficacy compared with TMZ” value in the data set with U87-GFP/luc tumors [2] (A3E 25.88 mg/kg, TMZ 30 mg/kg, i.p. daily) was “slightly more effective than TMZ, though this was not significant”. Moreover, the “antiproliferative effect compared with EMA401” value in data set [3] (A3E 10 μM vs EMA401 30 μM, 1% serum, CCK8 9 d) was “equivalent inhibition to native EMA401 at a three-fold lower dose”. Moreover, the “sensitivity of GBM96” value in data set [3] (EMA401 30 μM) is listed as “especially sensitive”. In addition, the “reduction of tumor size vs vehicle control” value with U87-GFP/luc tumors [4] (A3E 25.88 mg/kg i.p. daily for 14 d, bioluminescent imaging (IVIS), n = 6) is 40%. The “integrin β3 staining (angiogenesis) of tumor sections” value in the data set on U87-GFP/luc tumors [4] (n = 2, P = 0.17) was “reduction in integrin-β3 staining”. Further, the “apoptosis, TUNEL assay of tumor sections” value in the data set on U87-GFP/luc tumors [4] (n = 3, P = 0.056) is given as “apoptosis was enhanced”. For the same compound, the “tumor area, H&E staining, vs saline group” value in the data set on U87-GFP/luc tumors [4] (n = 5, P = 0.084) is recorded as “consistently smaller”. Also, the “toxicity by body weight” value in the data set on U87-GFP/luc tumors [4] (subcutaneous or intracranial models, no significant weight loss over the study) is on record as “no detectable toxicity”.

As for `COc1ccc2c(c1OCc1ccccc1)C[C@@H](C(=O)O)N(C(=O)C(c1ccccc1)c1ccccc1)C2` [EMA401], the IC50 with rat AT1R was 408 µM. For the same compound, the spheroid growth sensitivity entry in data set [5] is “sensitive”. Besides, the “growth inhibition compared with PD123319” value in the data set on TB77 cells [6] is “significantly more potent growth inhibition than PD123319”. Also, the “EMA401 metabolite (peak at 3.7 min, m/z 314) in brain samples” value in data set [1] is “a metabolite was identified”. Further, in the data set with TB77 cells [7], the “number of differentially expressed genes vs untreated control” value is on record as 5,498 genes and the “number of unique differentially expressed genes” value is reported as 4,211 genes. In the data set on TB77 cells [7] (RNA-seq), the “down-regulation of FGF18” value came out at 2.7 fold, the “down-regulation of G6PD” value was determined as 1.26 fold, the “down-regulation of PDK2” value was 1.29 fold and the “down-regulation of PDK4” value was 1.29 fold. In the data set with TB77 cells [7] (RNA-seq), the “down-regulation of PIDD1” value amounted to 1.3 fold, the “down-regulation of TKT” value is 1.33 fold, the “up-regulation of CASP3” value worked out at 1.43 fold and the “up-regulation of MAP2K3” value was 1.7 fold. Moreover, in the data set with TB77 cells [7] (RNA-seq), the “up-regulation of NFKB2” value turned out to be 1.5 fold, the “up-regulation of RelB” value is listed as 2.4 fold and the “up-regulation of TNFRSF21” value was determined as 1.5 fold. For the same compound, in the data set with TB77 cells [8], the cell-cycle parameters entry is “No changes in cell-cycle parameters”. Moreover, the spheroid invasiveness entry in the data set with GBM96 spheroids is “significantly reduced the invasiveness”. Also, the blood-brain barrier penetration entry in data set [9] was “inability of EMA401 to penetrate the blood–brain barrier”. In addition, the “antiproliferative potency compared with TMZ” value in data set [3] (EMA401 30 μM, TMZ 30 μM, 1% serum, CCK8 9 d) is “greater potency than TMZ”. For the same compound, the “sensitivity of GBM96” value in [3] (EMA401 30 μM) is on record as “especially sensitive”. In addition, the early apoptotic cells entry with TB77 cells [10] is “significant increase in early apoptotic cells”. Further, the spheroid invasiveness result with TB48 spheroids is “significantly reduced”. Further, the “sensitivity of GBM31 to growth inhibition” value with GBM31 is given as “insensitive”. In addition, in data set [11] (24 h, luminescence, P < 0.0001), the “enhancement of caspase-3/7 activation” value amounted to 30%. In [11] (48 h), the caspase-3/7 activation entry is “returned to baseline levels”. Further, the “growth inhibition of TMZ-insensitive GBM59” value in data set [12] is “efficiently inhibited”. The “total segment length of endothelial tubes” value in the data set on hCMEC/D3 is “significantly reduced”.

For `Cc1cc(Cn2cnc3c2C[C@@H](C(=O)O)N(C(=O)C(c2ccccc2)c2ccccc2)C3)ccc1N(C)C` [PD123319], the IC50 with rat AT1R was 210 µM. In the data set on TB77 cells [7], the “number of differentially expressed genes vs untreated control” value was 2,195 genes and the “number of unique differentially expressed genes” value stood at 908 genes. For the same compound, the dissociation constant Kd at AT2R is 0.0717 µM. In addition, the “proliferation in the absence of exogenous AngII” value in data set [13] (10 μM, significant in 8MG and TB77) is “inhibited the proliferation”. The “effect of antagonist on AngII-enhanced growth” value in data set [13] is given as “blocked the enhanced growth”.

Regarding `Cn1nnc2c(C(N)=O)ncn2c1=O` [TMZ, temozolomide], the “sensitivity of GBM59 to TMZ” value in the data set with GBM59 was “insensitive”.

As for `CCCCc1nc(Cl)c(CO)n1Cc1ccc(-c2ccccc2-c2nn[nH]n2)cc1` [losartan], in [13], the “effect of antagonist on AngII-enhanced growth” value is “no effects were observed”.

Take “angiotensin II (DRVYIHPF; Angiotensin-2; UniProt P01019 25-32, looked up) [AngII]”: in the data set with AT2R, the “selectivity for AT2R over AT1R” value is 10 fold and the Kd was 0.0016 µM. Besides, in the data set with TB82, the “cell growth with exogenous AngII” value is given as “minimally increased”. Also, the “cell growth with exogenous AngII” value in data set [13] (10 nM AngII, SRB or CCK8) is “significantly enhanced”.

The IC50 is the concentration that inhibits the measured activity by half. Broadly, the Kd is the concentration at which binding is half-saturated.

Source of the values: article PMC9371711 (Proceedings of the National Academy of Sciences of the …, 2022).
